The values below come from ChEMBL document CHEMBL3758100, “4H-Chromene-based anticancer agents towards multi-drug resistant HL60/MX2 human leukemia: SAR at the 4th and 6th positions” (Bioorg Med Chem, 2016).

Assay [1] in a line: Cytotoxicity against human HL60 cells assessed as cell growth inhibition after 48 hrs by cell titer blue cell viability assay. The format is functional, cell-based. The settings on record: HL-60, 48 h. Put shortly:
(§1)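 HL60 or HL60/MX2 cells kept in RPMI 1640 with 10% FBS and 1% penicillin–streptomycin at 37 °C, 5% CO2. Seeded at 1 × 10^4 cells/well and exposed to serial dilutions (1% DMSO final; 1% DMSO medium as control) in triplicate for 48 h. Viability read by CellTiter-Blue. IC50 fitted with a dose–response model; at least three biological repeats on different days; mean ± SD.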

Assay [2] is described as follows: Cytotoxicity against human HL60/MX2 cells assessed as cell growth inhibition after 48 hrs by cell titer blue cell viability assay. The format is functional, cell-based. As to conditions: HL60/MX2, 48 h. A digest of the protocol: as §1
The test system of assay [3] is HL-60. Nature of the assay: Selectivity ratio of IC50 for human HL60/MX2 cells to IC50 for human HL60 cells. The format is functional. Put shortly: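 Ratio of IC50 in HL60/MX2 over HL60, both from the 48 h CellTiter-Blue growth-inhibition assay. IC50s are means of at least three biological repeats. Two-tailed Student t test between the two cell lines.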

For the compound `C#CCOC(=O)CC1C(C(=O)OCC#C)=C(N)Oc2ccc(-c3cc(OC)cc(OC)c3)cc21` (configuration not stated), the IC50 in assay [1] worked out at 1.16 µM; in assay [2], 0.86 µM. Besides, the “Ratio IC50” value in assay [3] was determined as 0.74.
As to `C#CCOC(=O)CC1C(C(=O)OCC#C)=C(N)Oc2ccc(-c3cccc(N)c3)cc21` (configuration not stated), the values for the IC50 in assay [1] and in assay [2] were 1.73 µM and 0.54 µM, respectively.
As to `C#CCOC(=O)C1=C(N)Oc2ccc(-c3cc(OC)cc(OC)c3)cc2C1CC(=O)CCC` (configuration not stated), the IC50 came to 6.9 µM in assay [1] and 5.4 µM in assay [2]. Moreover, the “Ratio IC50” value in assay [3] stood at 0.78.
As for `C#CCOC(=O)C1=C(N)Oc2ccc(-c3cc(OC)cc(OC)c3)cc2C1CC(O)CCC` (configuration not stated), the values for the 50% inhibitory concentration (IC50) in assay [1] and in assay [2] were 46.6 µM and 35.8 µM, respectively. Besides, the “Ratio IC50” value in assay [3] turned out to be 0.77.
As for `CCCC(=O)CC1C(C(=O)OCC)=C(N)Oc2ccc(-c3cc(OC)cc(OC)c3)cc21` (configuration not stated), the concentration for half-maximal inhibition (IC50) in assay [1] came to 27.3 µM; in assay [2], 11.7 µM. In addition, in assay [3], the “Ratio IC50” value is recorded as 0.43.
In the case of `C#CCOC(=O)C1=C(N)Oc2ccc(-c3cc(OC)cc(OC)c3)cc2C1CC(=O)c1ccccc1` (configuration not stated), the IC50 turned out to be 7.3 µM in assay [1] and 5.9 µM in assay [2]. Moreover, in assay [3], the “Ratio IC50” value came out at 0.81.
The corresponding values for `CCOC(=O)C1=C(N)Oc2ccc(-c3cc(OC)cc(OC)c3)cc2C1CC(=O)c1ccccc1` (configuration not stated) are 109 µM, 41 µM and 0.38.
For the compound `C#CCOC(=O)CC1C(C(=O)OCC#C)=C(N)Oc2cc3c(cc21)-c1cc(OC)cc(OC)c1CO3` (configuration not stated), the half-maximal inhibitory concentration (IC50) in assay [1] worked out at 41.9 µM; in assay [2], 7.4 µM. Also, in assay [3], the “Ratio IC50” value is given as 0.18.
As to `C#CCOC(=O)CC1C(C(=O)OCC#C)=C(N)Oc2cc(C)c(-c3cccc(N)c3)c(C)c21` (configuration not stated), the figures for the IC50 in assay [1] and in assay [2] were 50.5 µM and 82.2 µM, respectively. The “Ratio IC50” value in assay [3] is on record as 1.63.
The corresponding values for `C#CCOC(=O)C1=C(N)Oc2ccc(-c3cc(OC)cc(OC)c3)cc2C1CC(O)c1ccccc1` (configuration not stated) are 100 µM, 54 µM and 0.54.
As for `CCOC(=O)CC1C(C(=O)OCC)=C(N)Oc2ccc(-c3cc(OC)cc(OC)c3)cc21` (configuration not stated), the IC50 in assay [1] was 5.4 µM; in assay [2] it was 1.7 µM. Moreover, the “Ratio IC50” value in assay [3] worked out at 0.32.
